The M2OR odorant receptor database

Tests used:
[1] = biological target: T1, OR5K1 (Homo sapiens) (UniProt Q8NHB7); settings: stereoisomer not certain
T1 sequence (whole entry): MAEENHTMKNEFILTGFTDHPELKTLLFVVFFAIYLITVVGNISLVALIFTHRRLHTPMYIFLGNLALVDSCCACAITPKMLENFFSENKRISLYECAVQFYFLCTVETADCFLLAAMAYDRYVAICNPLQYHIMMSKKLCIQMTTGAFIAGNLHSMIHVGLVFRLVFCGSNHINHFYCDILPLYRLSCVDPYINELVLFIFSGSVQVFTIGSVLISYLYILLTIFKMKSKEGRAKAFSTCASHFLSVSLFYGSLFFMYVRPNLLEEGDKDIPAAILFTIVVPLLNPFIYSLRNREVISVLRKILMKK
In short: (§1)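 Transient luciferase assays in mammalian cell lines were common, though methods varied by source. The values come from published papers and their supplementary material, with extra details from the original authors when needed. Responsive refers to a measured signal the original authors judged statistically different from baseline, and non-responsive (inactive) to the remainder.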

[2] = biological target: T2, OR5M3 (Homo sapiens) (UniProt Q8NGP4); settings: stereoisomer not certain
T2 sequence (whole entry): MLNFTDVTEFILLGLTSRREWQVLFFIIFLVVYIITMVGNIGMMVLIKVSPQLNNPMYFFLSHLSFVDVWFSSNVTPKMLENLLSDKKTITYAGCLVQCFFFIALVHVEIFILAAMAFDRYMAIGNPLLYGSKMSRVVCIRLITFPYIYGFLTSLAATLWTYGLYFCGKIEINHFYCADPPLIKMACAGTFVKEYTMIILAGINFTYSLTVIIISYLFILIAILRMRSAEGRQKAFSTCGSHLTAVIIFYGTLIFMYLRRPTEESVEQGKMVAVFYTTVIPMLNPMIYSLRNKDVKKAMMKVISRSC
In short: as §1
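Note: active if original authors judged signal statistically different from baseline.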

Compound | odorant receptor agonist call [1] | odorant receptor agonist call [2]
CSCSC | inactive | inactive
CC(C)(S)CCOC=O | inactive | inactive
CCCCC1OC(=O)CC1C (stereo not drawn) | inactive | inactive
CCCCC1CCC(=O)O1 (stereo not drawn) | inactive | inactive
C=Cc1ccc(O)cc1 | inactive | inactive
CCCCCCOC(C)=O | inactive | inactive
Cc1occc1S | inactive | inactive
CCCCCCCC(=O)[O-].[H+] | inactive | inactive
CCOC(=O)c1ccccc1 | inactive | inactive
CCC(=O)C1=NCCC1 | inactive | inactive
COCCC(C)(C)S | inactive | inactive
CCCC(S)CCO (stereo not drawn) | inactive | inactive
CC(=O)C1=NCCS1 | inactive | inactive
CC=CC(=O)C1=C(C)CCCC1(C)C | inactive | inactive
CC(C)CCO | inactive | inactive
Cc1c[nH]c2ccccc12 | inactive | inactive
CCCC(=O)OCC | inactive | inactive
CCC=CCCC=CCO | inactive | inactive
CC=Cc1ccc(OC)cc1 | inactive | inactive
CCCCCc1ccccn1 | inactive | inactive

Compound | odorant receptor agonist call [1] | odorant receptor agonist call [2]
CC(C)c1ccc(C=O)cc1 | inactive | inactive
CCC=CCC=O | inactive | inactive
CCC(=O)C(C)=O | inactive | inactive
CCCCCCCCCC(=O)[O-].[H+] | inactive | inactive
Cc1cccc(O)c1 | inactive | inactive
CCCCC=CC=CC=O | inactive | inactive
Cc1occc(=O)c1O | inactive | inactive
C=CC(=O)CC | inactive | inactive
CCCCC(=O)O | inactive | inactive
CCC=CCCOC(C)=O | inactive | inactive
CCCCC(CC)CCC(=O)O (stereo not drawn) | inactive | inactive
O=C(O)CCc1ccccc1 | inactive | inactive
CCC(=O)O | inactive | inactive
COc1cccc(OC)c1O | inactive | inactive
C=C1CCC2CC1C2(C)C (stereo not drawn) | inactive | inactive
SCCc1ccccc1 | inactive | inactive
CCCSSSC | inactive | inactive
COC1=C(C)OC(C)C1=O (stereo not drawn) | active | inactive
CCCC(=O)C(C)CC (stereo not drawn) | inactive | inactive
CCCC1CCCC(=O)O1 (stereo not drawn) | inactive | inactive

Compound | odorant receptor agonist call [1] | odorant receptor agonist call [2]
CSCCC=O | inactive | inactive
C=Cc1ccc(O)c(OC)c1 | inactive | inactive
CC(=O)C=CC1=C(C)CCCC1(C)C | inactive | inactive
CC1=CCC(C(C)C)C=C1 (stereo not drawn) | inactive | inactive
C=CC(O)CCCCC (stereo not drawn) | inactive | inactive
CCOC(=O)C=Cc1ccccc1 | inactive | inactive
Cc1cccc(C)c1O | inactive | inactive
CCCCCC=O | inactive | inactive
CC(C)CCCCCCCCCCC=O | inactive | inactive
Cc1ccc(O)cc1 | inactive | inactive
CCC(=O)C(C)S (stereo not drawn) | inactive | inactive
COC(=O)C(C)C | inactive | inactive
CCCC(O)CC(=O)OCC (stereo not drawn) | inactive | inactive
CCCCCCC1CCC(=O)O1 (stereo not drawn) | inactive | inactive
CCCCCC=CCCC=O | inactive | inactive
O=c1ccc2ccccc2o1 | inactive | inactive
CCc1ccc(O)cc1 | inactive | inactive
CC1=CCC(C(C)(C)S)CC1 (stereo not drawn) | inactive | inactive
CCOC(=O)C(C)C | inactive | inactive
